Published values pooled from the literature.
Protocols differ between the studies behind these lines.
Cell line: 786-0
Effect on: cell growth or viability

SMILES | assay | setting | quantity | value
CC(C)c1c(Sc2ccc(C(=O)N[C@@H](CCC(=O)O)C(=O)O)cc2)[nH]c2nc(N)nc(N)c12 | – | – | GI50 | 5580 nM
COc1ccc(C(=O)/C=C/c2cc3c(cc2Br)OCO3)cc1S(N)(=O)=O | SRB | 10 µM | inhibition | 140%
COc1cccc(Oc2ccccc2NC(=O)CNC(=O)c2cccc3ccccc23)c1 | SRB | 48 h | GI50 | 490 nM
COc1ccc(C(=O)/C=C/c2ccccc2Br)cc1S(N)(=O)=O | SRB | 48 h | GI50 | 1800 nM
CC1=CC(=O)C(C(C)C)=CC1=O | CCK-8 | 48 h | IC50 | 43000 nM
Cc1cc(C)n(C(=S)[S][Au][PH](CCCCCC[PH]([Au][S]C(=S)n2nc(C)cc2C)(c2ccccc2)c2ccccc2)(c2ccccc2)c2ccccc2)n1 | – | – | GI50 | 3100 nM
COc1ccc(-c2ccc(-c3ccc(C(=N)N)nc3)s2)cc1Cl | – | – | GI50 | 2000 nM
S=C([S][Au-][P+](CCCCCC[P+]([Au-][S]C(=S)n1cccn1)(c1ccccc1)c1ccccc1)(c1ccccc1)c1ccccc1)n1cccn1 | – | – | GI50 | 9800 nM
COc1cc(-c2ccc(-c3ccc(C(=N)N)nc3)s2)cc(OC)c1OC | – | – | GI50 | 2120 nM
CCCc1c(Sc2ccc(C(=O)N[C@@H](CCC(=O)O)C(=O)O)cc2)[nH]c2nc(N)nc(N)c12 | – | – | GI50 | ≤ 10 nM
CC(=O)O[C@H]1C(=O)[C@@]2(C)[C@H]([C@H](OC(=O)c3ccccc3)[C@]3(O)C[C@H](OC(=O)[C@H](O)[C@@H](NC(=O)c4ccccc4)c4ccccc4)C(C)=C1C3(C)C)[C@]1(OC(C)=O)CO[C@@H]1C[C@@H]2O | – | 110 h | IC50 | 5 nM
